ASAP1 inh = blocks human ASAP1-stimulated Arf1 GTP hydrolysis. Q9ULH1. GDP FP detection. inhibition, % at 16.5 µM. hit rate 0.19% among 360,000. AID 624377; in the data active = inhibition above about 25%;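 note: 0% = vehicle with enzyme and substrate and 100% = no enzyme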
Target sequence (Q9ULH1 325-724 limits assumed): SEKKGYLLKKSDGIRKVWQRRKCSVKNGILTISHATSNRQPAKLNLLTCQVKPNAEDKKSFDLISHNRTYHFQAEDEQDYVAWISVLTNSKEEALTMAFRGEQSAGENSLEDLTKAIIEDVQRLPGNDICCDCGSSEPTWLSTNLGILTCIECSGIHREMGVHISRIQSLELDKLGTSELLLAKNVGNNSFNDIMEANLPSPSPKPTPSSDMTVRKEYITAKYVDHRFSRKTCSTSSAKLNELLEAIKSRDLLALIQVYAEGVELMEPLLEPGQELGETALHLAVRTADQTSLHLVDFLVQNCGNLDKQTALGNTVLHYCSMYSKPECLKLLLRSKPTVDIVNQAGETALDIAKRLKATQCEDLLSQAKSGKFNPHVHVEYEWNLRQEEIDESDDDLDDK
ARFGAP1 inhibitor = rat ARFGAP1 inhibition. Q62848. Arfgap1-stimulated ARF1 GTP hydrolysis, GDP FP detection. inhibition, % at 16.5 µM. hit rate 0.26% among 360,000;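 active = inhibition above a per-plate limit, mean inhibition of low control wells plus 3 SD, cut at about 25% in these data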;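 note: 0% = DMSO wells with enzyme and 100% = wells lacking Arfgap1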
Target sequence (Q62848 1-136 limits assumed): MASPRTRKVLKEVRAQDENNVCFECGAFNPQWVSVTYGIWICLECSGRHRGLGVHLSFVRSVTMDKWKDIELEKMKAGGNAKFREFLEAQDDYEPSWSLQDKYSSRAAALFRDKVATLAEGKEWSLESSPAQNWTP
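Repeats: one replicate per compound; assay system: rat Arfgap1 catalytic domain, aa 1-136; times: enzyme reaction 120 min at 25 °C after 20 min preincubation; detection: FP of antibody-bound GDP Alexa 633 tracer, ex 620/em 688 nm; benchmarks: high control wells lacking Arfgap1, low control full reaction with DMSO; reagent: human ARF1(Δ1-17)-GTP substrate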
rCAG binder = binds r(CAG) RNA repeats. r(CAG) RNA repeat, TO-PRO-1 dye displacement fluorescence. inhibition, % at 3 µM. hit rate 1.3% among 370,000;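 active = inhibition above the plate cutoff, the mean of all test compounds on that plate plus 3 SD, cut at about 35% in these data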;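 note: 0% = DMSO alone and 100% = 100 µM mitoxantrone as full dye displacement; higher means more dye released from RNA so lower well fluorescence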
NadD block = inhibitors of Staphylococcus aureus NadD; purified NadD enzyme, colorimetric absorbance read-out; inhibition, % at 20 µM; hit rate 0.78% among 360,000; AID 602399; in the data active = inhibition above about 26%
rCAG bind conf = r(CAG) RNA repeat binding, confirmation | shares compounds with rCAG binder | hit rate 70% among 4,300 | inhibition, % at 3 µM | TO-PRO-1 dye displacement fluorescence;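 active = inhibition above a per-plate cutoff, the mean inhibition of sample wells plus 3 SD, cut at about 35% in these data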;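 note: loss of TO-PRO-1 fluorescence as compound displaces dye from 1x1 AA loop RNA; 0% = DMSO only wells and 100% = 100 µM mitoxantrone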
DNA CAG counter = disrupts DNA CAG TO-PRO-1 complex, flagging rCAG hits. d(CAG) DNA oligo TO-PRO-1 dye displacement, fluorescence. inhibition, % at 3 µM. hit rate 94% among 4,300. shares compounds with rCAG binder. AID 652068;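 active = inhibition above its plate's cutoff, the mean test-well inhibition plus 3 SD, cut at about 4.8% in these data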;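 note: 0% = DNA dye mix with DMSO and 100% = 100 µM mitoxantrone; hits displace the dye from DNA and so lower well fluorescence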
dCAG dye DR = DNA CAG dye complex inhibition, dose response counter-screen | shares compounds with rCAG binder | DNA CAG/GTC duplex TO-PRO-1 dye displacement fluorescence | IC50, µM | hit rate 20% among 250 | AID 686960; in the data active = IC50 below about 10 µM
An asterisk follows results filed as active; i = inactive; . = no result shown. In the library only some 2.2% were active in any assay of this set; here they are far more common.

SMILES | ASAP1 inh | ARFGAP1 inhibitor | rCAG binder | NadD block | rCAG bind conf | DNA CAG counter | others
C[C@@H]1[C@@H](c2ccccc2)c2cc3ccccc3nc2-c2nc3ccccc3cc2[C@@H]1C(=O)N1CCCC1 | . | . | 6 | . | . | .
CC1=CN2C(=N)/C(=C/c3ccc([N+](=O)[O-])o3)C(=O)N=C2S1 | -1 | -2 | 53* | 7 | 30 | 15*
O=C(/C=C/c1ccc(O)c([N+](=O)[O-])c1)c1ccc2ccccc2c1 | 4 | 2 | 42* | 15 | 78* | 39*
CC(C)(C)c1ccc(CC(=O)N2CCC2(C)C(=O)NS(=O)(=O)Cc2ccccc2)cc1 (stereo not drawn) | 7 | 4 | 41* | 0 | 36* | 9.3*
CC1(C(=O)NS(=O)(=O)c2ccc(F)cc2F)CCN1C(=O)Cc1ccc(-c2ccccc2)cc1 (stereo not drawn) | 5 | 8 | 58* | 6 | 44* | 11*
Cc1ccc(F)cc1C(=O)N1CCCCC1c1cc(C(=O)NC(C)C)no1 (stereo not drawn) | -10 | 4 | -3 | 0 | . | .
Cc1ccc(S(=O)(=O)N2[C@@H](c3ccccc3F)C(C(=O)O)=CC[C@H]2c2ccc3c(c2)OCO3)cc1 | 9 | 11 | 46* | 2 | 41* | 10*
CC1CCC(NC(=O)COC(=O)C2CC3CCCC(C2)C3=O)CC1 (stereo not drawn) | -10 | -2 | -7 | 0 | . | .
O=C(CSc1nnc(-c2ccco2)n1-c1ccc(Cl)cc1)Nc1ccc(S(=O)(=O)Nc2nccs2)cc1 | . | . | 62* | . | 57* | 20*
C=CCN1[C@@H](C)COc2cc(N3CCSCC3)ccc2S1(=O)=O | . | . | 0 | . | . | .
C[C@@H]1CN([C@@H](C)CO)C(=O)CCCn2cc(nn2)CO[C@H]1CN(C)C(=O)Nc1ccccc1F | -16 | -11 | 1 | . | . | .
Cc1ccc(-n2c(SCC(=O)Nc3ccc4c5c(cccc35)CC4)nc(O)c(C)c2=O)cc1 | 5 | 4 | 51* | 7 | 34 | 11*
CCCCn1nnnc1C(c1cc2ccccc2o1)N1CCN(C(=O)OC(C)(C)C)CC1 (stereo not drawn) | -6 | -1 | 2 | 6 | . | .
CCOC(=O)CCCNC(=O)OCCCN1CCC2(CCC(c3ccccc3)CC2)C1=O (stereo not drawn) | . | . | -1 | . | . | .
CC[C@@H](C)[C@H](NC(=O)Cc1c(C)c2c(cc(C)c3c(C)c(C)oc32)oc1=O)C(=O)O | 0 | 1 | 35* | 9 | 32 | 5.7*
Cc1c(C(=O)NCc2ccc(F)cc2)sc(=O)n1Cc1ccccc1F | 0 | 0 | 2 | -1 | . | .
O=C(COC(=O)c1c2c(nc3ccccc13)/C(=C/c1cccc([N+](=O)[O-])c1)CCC2)NC1CCS(=O)(=O)C1 (stereo not drawn) | 10 | 16 | 9 | -1 | . | .
CCOc1cc(/C=N/NC(=O)Cn2nc([N+](=O)[O-])cc2C)cc(Br)c1OCc1ccccc1C | 0 | -1 | 9 | 23 | . | .
Clc1ccc(-c2nc3ccc(Br)cn3c2Cc2ccsc2)cc1 | -20 | -2 | 43* | 6 | 26 | 7.8*
O=C(N/N=C\c1ccc(CNS(=O)(=O)c2ccccc2)o1)C(=O)Nc1ccc(F)cc1 | 0 | 5 | -1 | 1 | . | .
O=C(Nc1cc(S(=O)(=O)N2CCOCC2)ccc1N1CCOCC1)c1cccs1 | -13 | -6 | 1 | 4 | . | .
CN(C)CCCNc1ncnc2scc(-c3ccccc3)c12 | -6 | -5 | -4 | -1 | . | .
N=C1/C(=C\c2ccc(SCc3ccco3)o2)C(=O)N=C2SC=NN12 | -8 | -2 | 41* | 6 | 32 | 8.4*
N#C/C(=N\Nc1ccc(S(=O)(=O)N2CCCCC2)cc1)C(N)=S | 7 | 1 | 27 | -2 | . | .
CCOc1cc(C(=O)Nc2ccc(S(=O)(=O)Nc3onc(C)c3C)cc2)cc(OCC)c1OCC | -1 | 1 | 46* | 2 | 52* | 20*
SMILES | ASAP1 inh | ARFGAP1 inhibitor | rCAG binder | NadD block | rCAG bind conf | DNA CAG counter | others
O=[N+]([O-])c1ccccc1S(=O)(=O)Nc1ccc(-c2ccc(N3CCCC3)nn2)cc1 | -3 | -1 | 37* | 25 | 38* | 16*
Nc1nc2c(c(=O)[nH]1)C(c1cccc3ccccc13)C1=C(N2)c2ccccc2C1=O (stereo not drawn) | -7 | 5 | 78* | 12 | 57* | 34*
O=C(Nc1ccc(OC(F)F)c(Cl)c1)Nc1ccc2c(c1)OCO2 | -3 | -2 | 7 | -8 | . | .
Cc1c(C(=O)O)cccc1-c1ccc(/C=N/Nc2ccc(Br)cc2)o1 | 9 | -11 | 50* | 5 | 64* | 21*
CCSCCc1nnc(NC(=O)Nc2cccc(C(F)(F)F)c2)s1 | 11 | 5 | 38* | 0 | 27 | 19*
O=C1N=c2ccccc2=C1c1sc(Nc2cccc(O)c2)nc1O | 2 | -5 | 61* | 16 | 26 | 15*
O=C(Nc1cccc(S(=O)(=O)NC2=NCCCCC2)c1)c1cc(-c2ccncc2)nc2ccccc12 | 2 | 6 | 7 | 20 | . | .
CCCCC(NC(=O)Cc1c(C)c2cc3c(C)c(C)oc3c(C)c2oc1=O)C(=O)O (stereo not drawn) | 12 | -1 | 38* | 8 | 41* | 9.7*
CCCCNC(=O)C1(C)CCCCCN1Cc1cc2ccccc2o1 (stereo not drawn) | 4 | -1 | -2 | 1 | . | .
N#C/C(=C(/O)CCl)c1nc(-c2ccccc2)cs1 | 0 | 2 | 42* | 5 | 38* | 18*
Nc1cccc2nc3ccccc3cc12 | . | . | . | -1 | . | .
Cc1ccc(Nc2nc3c([nH]2)c(=O)n(C)c(=O)n3C)cc1 | -4 | 10 | 51* | -5 | 14 | 14*
Cc1cc(C)cc(Nc2nc3c([nH]2)c(=O)n(C)c(=O)n3C)c1 | 4 | 1 | 58* | -1 | 18 | 13*
COC(=O)c1sc(-c2ccc(Cl)cc2)cc1NC(=O)/C=C/C(=O)O | -6 | -5 | 12 | 7 | . | .
O=C1NC(c2ccc(Br)cc2)c2c(-c3ccccc3)n[nH]c21 (stereo not drawn) | 7 | 6 | 1 | . | . | .
S=c1[nH]nc(-c2cc(-c3ccccc3)n[nH]2)n1/N=C/c1c(Cl)cccc1Cl | -2 | -5 | 43* | 26 | 68* | 29*
Cc1ccc(S(=O)(=O)Oc2ccc(/C=N/N=C3/NC(=O)C(CC(=O)O)S3)cc2)cc1[N+](=O)[O-] (stereo not drawn) | 2 | 3 | 41* | 5 | 29 | 8.5*
COc1ccccc1C(CNC(=O)c1oc2ccccc2c1C)N1CCCC1 (stereo not drawn) | -2 | -8 | 3 | 5 | . | .
COC(=O)c1cc2c(c3c4cc(F)ccc4n(S(=O)(=O)c4ccc(C)cc4)c13)C(=O)N(C)C2 | -2 | -3 | 11 | . | . | .
COc1ccc(-n2c(SCC(=O)Nc3ccc(S(=O)(=O)Nc4nccs4)cc3)nnc2-c2ccccc2)cc1 | . | . | 78* | . | 72* | 37*
Cc1cc(NS(=O)(=O)c2ccc(NC(=S)NC(=O)c3ccc(Br)cc3)cc2)no1 | -10 | -5 | 57* | 7 | 47* | 16*
COc1cc(NS(=O)(=O)c2ccc(NC(=S)NC(=O)c3ccc(F)c(F)c3)cc2)nc(OC)n1 | 10 | 7 | 49* | 0 | 54* | 12* | dCAG dye DR=>30
CC[C@@H]1C=C(C(=O)O)[C@H](c2ccc(OC)c(OC)c2)N1S(=O)(=O)c1ccc(C)cc1 | 14 | 1 | 6 | -2 | . | .

From PubChem BioAssay
